Assays:
[1] = target: T1, Metabotropic glutamate receptor 2 (Rattus norvegicus, UniProt P31421); test: Binding affinity towards metabotropic glutamate receptor 2 of rat expressed in CHO cells was determined by using [3H]MGS-0008; format: cell-based
[2] = Concentration of compound in plasma of rat after 6 hr of oral dose 10 mg/kg; format: ADME, organism-based; set-up: dose 10 mg/kg, route oral
How it was run: (§1)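 Rats given a single peroral dose of 10 mg/kg. Plasma and cerebrum were sampled at 1, 3, 6 and 24 h. Concentrations were measured by LC/ESI-MS/MS using an internal standard. Detection limits were 1 ng/mL in plasma and 1.5 ng/g in brain. Tmax, Cmax, terminal half-life (lambda z) and predicted AUCinf were derived from the mean time-course levels.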

[3] = Maximum time required to achieve peak plasma concentration in rat plasma upon oral dose of 10 mg/kg; format: ADME, organism-based; set-up: dose 10 mg/kg, route oral; how it was run: as §1
[4] = Concentration of compound in plasma of rat after 1 hr of oral dose 10 mg/kg; format: ADME, organism-based; set-up: dose 10 mg/kg, route oral; how it was run: as §1
[5] = Concentration of compound in brain of rat after 1 hr of oral dose 10 mg/kg; format: ADME, organism-based; set-up: dose 10 mg/kg, route oral; how it was run: as §1
[6] = Half-life in rat upon oral dose of 3 mg/kg; format: ADME, organism-based; set-up: dose 3 mg/kg, route oral; conditions: in vivo
How it was run: (§2)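 Fasted rats were dosed orally at 3, 10 or 30 mg/kg. Plasma concentration-time profiles were measured by LC/ESI-MS/MS. Cmax, Tmax, elimination half-life and AUCinf were derived per dose group and reported as mean ± deviation.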

[7] = Maximum time required to achieve peak plasma concentration upon oral dose of 10 mg/kg to rats; format: ADME, organism-based; set-up: dose 10 mg/kg, route oral; conditions: rat; how it was run: as §2
[8] = Maximum time required to achieve peak plasma concentration upon oral dose of 30 mg/kg to rats; format: ADME, organism-based; set-up: dose 30 mg/kg, route oral; conditions: rat; how it was run: as §2
[9] = Peak plasma concentration in rats upon oral dose of 30 mg/kg; format: ADME, organism-based; set-up: dose 30 mg/kg, route oral; conditions: rat; how it was run: as §2
[10] = Peak plasma concentration in rats upon oral dose of 10 mg/kg; format: ADME, organism-based; set-up: dose 10 mg/kg, route oral; conditions: rat; how it was run: as §2
[11] = Concentration of compound in brain of rat after 6 hr of oral dose 10 mg/kg; format: ADME, organism-based; set-up: dose 10 mg/kg, route oral; how it was run: as §1
[12] = Concentration of compound in plasma of rat after 3h of oral dose 10 mg/kg; format: ADME, organism-based; set-up: dose 10 mg/kg, route oral; how it was run: as §1
[13] = Peak plasma concentration in rat plasma upon oral dose of 10 mg/kg; format: ADME, organism-based; set-up: dose 10 mg/kg, route oral; how it was run: as §1
[14] = Concentration of compound in plasma of rat after 24 hr of oral dose 10 mg/kg; format: ADME, organism-based; set-up: dose 10 mg/kg, route oral; how it was run: as §1
[15] = Peak plasma concentration in rat brain upon oral dose of 10 mg/kg; format: ADME, organism-based; set-up: dose 10 mg/kg, route oral; how it was run: as §1
[16] = Half-life in rat plasma upon oral dose of 10 mg/kg; format: ADME, organism-based; set-up: dose 10 mg/kg, route oral; how it was run: as §1
[17] = Half-life in rat upon oral dose of 30 mg/kg; format: ADME, organism-based; set-up: dose 30 mg/kg, route oral; conditions: in vivo; how it was run: as §2
[18] = target: Metabotropic glutamate receptor 3 (Rattus norvegicus, UniProt P31422); test: Binding affinity towards metabotropic glutamate receptor 3 of rat expressed in CHO cells was determined by using [3H]MGS-0008; format: cell-based
[19] = target: T1, Metabotropic glutamate receptor 2; test: Concentration required to inhibit metabotropic glutamate receptor 2 activity of rat expressed in CHO cells; format: cell-based
[20] = Concentration of compound in brain of rat after 3h of oral dose 10 mg/kg; format: ADME, organism-based; set-up: dose 10 mg/kg, route oral; how it was run: as §1
[21] = Half-life in rat upon oral dose of 10 mg/kg; format: ADME, organism-based; set-up: dose 10 mg/kg, route oral; conditions: in vivo; how it was run: as §2
[22] = Half-life in rat brain upon oral dose of 10 mg/kg; format: ADME, organism-based; set-up: dose 10 mg/kg, route oral; how it was run: as §1
[23] = Maximum time required to achieve peak plasma concentration upon oral dose of 3 mg/kg to rats; format: ADME, organism-based; set-up: dose 3 mg/kg, route oral; conditions: rat; how it was run: as §2
[24] = Peak plasma concentration in rats upon oral dose of 3 mg/kg; format: ADME, organism-based; set-up: dose 3 mg/kg, route oral; conditions: rat; how it was run: as §2
[25] = Maximum time required to achieve peak plasma concentration in rat brain upon oral dose of 10 mg/kg; format: ADME, organism-based; set-up: dose 10 mg/kg, route oral; how it was run: as §1
[26] = target: T1, Metabotropic glutamate receptor 2; test: Effective concentration for agonistic activity towards metabotropic glutamate receptor 2 of rat expressed in CHO cells; format: functional, cell-based
[27] = Concentration of compound in brain of rat after 24 hr of oral dose 10 mg/kg; format: ADME, organism-based; set-up: dose 10 mg/kg, route oral; how it was run: as §1
[28] = target: T2, Metabotropic glutamate receptor 1 (Rattus norvegicus, UniProt P23385); test: Concentration required to inhibit metabotropic glutamate receptor 1 activity of rat expressed in CHO cells; format: cell-based
[29] = target: T3, Metabotropic glutamate receptor 5 (Rattus norvegicus, UniProt P31424); test: Concentration required to inhibit metabotropic glutamate receptor 5 activity of rat expressed in CHO cells; format: cell-based
[30] = target: T3, Metabotropic glutamate receptor 5; test: Effective concentration for agonistic activity towards metabotropic glutamate receptor 5 of rat expressed in CHO cells; format: functional, cell-based
[31] = target: T4, Metabotropic glutamate receptor 6 (Rattus norvegicus, UniProt P35349); test: Concentration required to inhibit metabotropic glutamate receptor 6 activity of rat expressed in CHO cells; format: cell-based
[32] = target: Metabotropic glutamate receptor 4 (Rattus norvegicus, UniProt P31423); test: Concentration required to inhibit metabotropic glutamate receptor 4 activity of rat expressed in CHO cells; format: cell-based
[33] = target: Metabotropic glutamate receptor 7 (Rattus norvegicus, UniProt P35400); test: Binding affinity towards metabotropic glutamate receptor 7 of rat expressed in CHO cells was determined by using [3H]LY341495
[34] = target: T4, Metabotropic glutamate receptor 6; test: Effective concentration for agonistic activity towards metabotropic glutamate receptor 6 of rat expressed in CHO cells; format: functional, cell-based
[35] = target: T2, Metabotropic glutamate receptor 1; test: Effective concentration for agonistic activity towards metabotropic glutamate receptor 1 of rat expressed in CHO cells; format: functional, cell-based

Chain of Metabotropic glutamate receptor 3 (P31422 whole entry): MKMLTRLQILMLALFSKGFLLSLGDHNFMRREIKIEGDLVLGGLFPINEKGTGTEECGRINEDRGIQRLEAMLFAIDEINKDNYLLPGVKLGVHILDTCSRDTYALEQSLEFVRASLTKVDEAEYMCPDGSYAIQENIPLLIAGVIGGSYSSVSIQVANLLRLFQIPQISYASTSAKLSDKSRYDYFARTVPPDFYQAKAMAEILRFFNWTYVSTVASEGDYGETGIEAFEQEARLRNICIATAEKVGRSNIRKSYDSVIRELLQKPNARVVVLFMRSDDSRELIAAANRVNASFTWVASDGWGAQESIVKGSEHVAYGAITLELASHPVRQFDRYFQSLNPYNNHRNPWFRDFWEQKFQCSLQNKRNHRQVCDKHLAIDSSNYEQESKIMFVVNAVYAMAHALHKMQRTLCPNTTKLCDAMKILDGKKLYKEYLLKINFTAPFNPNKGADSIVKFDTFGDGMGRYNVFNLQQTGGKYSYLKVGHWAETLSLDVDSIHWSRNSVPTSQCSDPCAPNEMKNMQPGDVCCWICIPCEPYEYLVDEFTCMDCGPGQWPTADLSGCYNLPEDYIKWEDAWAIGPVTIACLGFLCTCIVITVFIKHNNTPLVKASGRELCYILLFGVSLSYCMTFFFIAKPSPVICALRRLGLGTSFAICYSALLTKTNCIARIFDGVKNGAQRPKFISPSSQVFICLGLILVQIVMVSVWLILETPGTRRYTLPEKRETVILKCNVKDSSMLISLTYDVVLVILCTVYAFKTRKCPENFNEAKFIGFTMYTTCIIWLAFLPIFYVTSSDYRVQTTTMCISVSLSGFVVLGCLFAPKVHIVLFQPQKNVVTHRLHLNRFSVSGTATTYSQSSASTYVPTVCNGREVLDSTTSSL
T1 sequence (P31421 whole entry): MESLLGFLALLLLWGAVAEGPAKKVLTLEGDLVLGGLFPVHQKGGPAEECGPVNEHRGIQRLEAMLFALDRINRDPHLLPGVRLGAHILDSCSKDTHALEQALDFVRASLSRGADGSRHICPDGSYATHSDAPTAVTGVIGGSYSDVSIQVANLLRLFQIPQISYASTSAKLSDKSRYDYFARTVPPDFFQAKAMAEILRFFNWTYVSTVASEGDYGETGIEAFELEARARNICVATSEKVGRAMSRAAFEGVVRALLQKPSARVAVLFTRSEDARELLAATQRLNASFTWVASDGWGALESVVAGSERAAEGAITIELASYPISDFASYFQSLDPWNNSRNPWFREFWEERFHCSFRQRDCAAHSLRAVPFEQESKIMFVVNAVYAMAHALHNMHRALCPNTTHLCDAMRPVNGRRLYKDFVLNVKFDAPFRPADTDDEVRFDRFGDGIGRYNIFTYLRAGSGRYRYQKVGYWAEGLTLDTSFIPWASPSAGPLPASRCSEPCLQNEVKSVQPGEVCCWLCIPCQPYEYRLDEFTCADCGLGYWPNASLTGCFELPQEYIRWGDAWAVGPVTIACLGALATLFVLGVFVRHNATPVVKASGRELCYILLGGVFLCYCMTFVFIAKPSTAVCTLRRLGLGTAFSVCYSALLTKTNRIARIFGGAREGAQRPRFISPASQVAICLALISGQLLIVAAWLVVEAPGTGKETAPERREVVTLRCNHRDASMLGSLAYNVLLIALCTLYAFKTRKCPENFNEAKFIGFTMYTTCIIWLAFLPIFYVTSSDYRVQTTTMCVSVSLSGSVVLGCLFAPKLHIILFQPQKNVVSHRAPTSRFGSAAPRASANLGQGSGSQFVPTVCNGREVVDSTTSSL
T2 sequence (P23385 whole entry): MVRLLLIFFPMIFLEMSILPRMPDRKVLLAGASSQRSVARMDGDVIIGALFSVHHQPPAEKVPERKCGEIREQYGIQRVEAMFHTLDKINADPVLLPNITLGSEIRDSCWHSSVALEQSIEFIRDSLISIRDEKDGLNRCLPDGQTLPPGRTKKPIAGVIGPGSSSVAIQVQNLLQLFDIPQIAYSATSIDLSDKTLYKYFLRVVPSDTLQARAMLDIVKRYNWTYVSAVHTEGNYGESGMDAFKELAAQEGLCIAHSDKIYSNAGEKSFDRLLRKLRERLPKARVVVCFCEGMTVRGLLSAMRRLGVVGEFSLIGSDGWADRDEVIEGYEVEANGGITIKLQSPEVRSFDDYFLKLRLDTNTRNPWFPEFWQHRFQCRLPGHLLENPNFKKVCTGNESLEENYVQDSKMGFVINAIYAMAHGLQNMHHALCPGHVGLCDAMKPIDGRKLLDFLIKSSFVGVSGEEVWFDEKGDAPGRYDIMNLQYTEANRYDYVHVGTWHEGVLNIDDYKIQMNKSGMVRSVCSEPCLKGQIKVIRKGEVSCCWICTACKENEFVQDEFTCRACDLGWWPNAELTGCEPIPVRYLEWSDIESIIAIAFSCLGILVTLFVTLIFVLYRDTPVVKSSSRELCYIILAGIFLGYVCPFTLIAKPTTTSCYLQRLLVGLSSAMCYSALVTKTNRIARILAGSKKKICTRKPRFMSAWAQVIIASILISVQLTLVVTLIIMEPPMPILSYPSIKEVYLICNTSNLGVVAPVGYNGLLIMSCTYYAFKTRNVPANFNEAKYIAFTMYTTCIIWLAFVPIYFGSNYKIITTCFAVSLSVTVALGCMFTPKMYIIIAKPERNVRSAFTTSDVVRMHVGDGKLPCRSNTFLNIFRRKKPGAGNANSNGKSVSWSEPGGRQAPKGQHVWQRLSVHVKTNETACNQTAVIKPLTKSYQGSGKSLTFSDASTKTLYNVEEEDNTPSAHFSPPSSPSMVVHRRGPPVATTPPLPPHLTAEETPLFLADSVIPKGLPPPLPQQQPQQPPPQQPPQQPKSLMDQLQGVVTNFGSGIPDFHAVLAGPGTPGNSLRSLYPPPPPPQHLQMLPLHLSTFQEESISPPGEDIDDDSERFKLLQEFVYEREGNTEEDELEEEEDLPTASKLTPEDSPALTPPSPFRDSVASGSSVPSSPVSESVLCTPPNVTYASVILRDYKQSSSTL
T3 sequence (P31424 whole entry): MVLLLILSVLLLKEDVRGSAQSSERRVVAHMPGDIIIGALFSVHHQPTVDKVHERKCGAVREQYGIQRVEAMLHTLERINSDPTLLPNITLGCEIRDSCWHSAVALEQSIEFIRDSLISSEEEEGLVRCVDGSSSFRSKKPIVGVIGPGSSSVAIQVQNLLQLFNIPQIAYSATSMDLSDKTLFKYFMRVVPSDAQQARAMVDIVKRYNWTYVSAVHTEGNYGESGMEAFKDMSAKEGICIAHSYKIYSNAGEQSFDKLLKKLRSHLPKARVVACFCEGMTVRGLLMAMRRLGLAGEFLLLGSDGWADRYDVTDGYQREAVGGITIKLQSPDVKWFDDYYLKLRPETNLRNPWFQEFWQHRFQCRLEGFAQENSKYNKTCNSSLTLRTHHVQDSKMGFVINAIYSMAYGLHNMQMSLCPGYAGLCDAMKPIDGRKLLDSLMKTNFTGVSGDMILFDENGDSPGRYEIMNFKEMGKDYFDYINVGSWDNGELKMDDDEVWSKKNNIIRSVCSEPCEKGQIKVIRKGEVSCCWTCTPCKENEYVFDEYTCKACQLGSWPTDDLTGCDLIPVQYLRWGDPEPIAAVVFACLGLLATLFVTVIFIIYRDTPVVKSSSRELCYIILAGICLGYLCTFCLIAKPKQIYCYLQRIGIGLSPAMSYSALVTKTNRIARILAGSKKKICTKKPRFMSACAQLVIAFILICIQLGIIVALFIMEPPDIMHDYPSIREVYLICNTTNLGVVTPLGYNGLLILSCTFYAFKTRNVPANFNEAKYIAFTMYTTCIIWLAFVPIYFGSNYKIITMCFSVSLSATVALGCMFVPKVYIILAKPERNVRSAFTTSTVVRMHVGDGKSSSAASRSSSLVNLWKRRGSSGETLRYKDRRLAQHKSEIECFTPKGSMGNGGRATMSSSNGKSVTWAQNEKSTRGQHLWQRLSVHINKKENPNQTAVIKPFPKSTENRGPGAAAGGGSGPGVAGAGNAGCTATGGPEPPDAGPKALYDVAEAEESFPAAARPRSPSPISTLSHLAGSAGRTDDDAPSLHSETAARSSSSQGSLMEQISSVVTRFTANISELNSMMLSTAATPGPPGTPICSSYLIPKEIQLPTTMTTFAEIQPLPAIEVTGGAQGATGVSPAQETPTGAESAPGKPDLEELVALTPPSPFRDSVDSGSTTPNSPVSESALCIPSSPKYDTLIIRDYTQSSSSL
T4 sequence (P35349 whole entry): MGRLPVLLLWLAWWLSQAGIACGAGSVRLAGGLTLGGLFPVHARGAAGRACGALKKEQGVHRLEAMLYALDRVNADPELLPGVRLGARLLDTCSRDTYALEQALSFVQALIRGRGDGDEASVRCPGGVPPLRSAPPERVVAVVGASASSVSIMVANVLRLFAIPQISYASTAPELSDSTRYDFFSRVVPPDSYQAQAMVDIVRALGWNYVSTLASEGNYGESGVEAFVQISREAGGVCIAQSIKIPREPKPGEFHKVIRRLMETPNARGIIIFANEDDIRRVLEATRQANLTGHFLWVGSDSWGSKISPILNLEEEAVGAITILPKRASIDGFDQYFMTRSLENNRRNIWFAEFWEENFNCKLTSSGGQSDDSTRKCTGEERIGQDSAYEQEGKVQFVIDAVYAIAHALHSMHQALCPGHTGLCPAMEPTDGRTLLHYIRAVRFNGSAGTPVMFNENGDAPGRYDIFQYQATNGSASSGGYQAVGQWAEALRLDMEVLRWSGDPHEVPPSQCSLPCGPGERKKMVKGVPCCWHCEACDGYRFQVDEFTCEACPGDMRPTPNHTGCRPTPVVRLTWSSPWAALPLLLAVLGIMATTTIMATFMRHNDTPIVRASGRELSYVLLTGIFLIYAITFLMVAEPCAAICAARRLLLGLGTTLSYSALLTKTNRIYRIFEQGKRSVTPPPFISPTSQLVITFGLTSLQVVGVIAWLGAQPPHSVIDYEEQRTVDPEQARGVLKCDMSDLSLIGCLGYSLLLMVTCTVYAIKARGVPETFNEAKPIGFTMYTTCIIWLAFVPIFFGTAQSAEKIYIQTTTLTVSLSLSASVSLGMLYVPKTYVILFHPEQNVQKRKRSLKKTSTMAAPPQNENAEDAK

Work on `N[C@]1(C(=O)O)[C@H]2[C@@H](C[C@H]1OCc1cccc(Cl)c1)[C@]2(F)C(=O)O` yielded a Ki [1] of 3.28 nM.
With `N[C@]1(C(=O)O)[C@H]2[C@@H](C[C@H]1OCc1cccc(C(=O)O)c1)[C@]2(F)C(=O)O` the Ki [1] was 1.06 nM.
Molecule `N[C@]1(C(=O)O)[C@H]2[C@@H](C[C@H]1OCc1ccc(F)c(F)c1)[C@]2(F)C(=O)O` has a concentration at 6 h [2] of 41.1 ng/mL, a Tmax [3] of 1 h and a concentration at 1 h [4] of 213 ng/mL. For the same molecule, the concentration at 1 h [5] was 3.06 ng/mL, the half-life [6] was 3.47 h and the Tmax [7] was 1.7 h. It also gave a Tmax [8] of 1.2 h, a Cmax [9] of 635 ng/mL and a Cmax [10] of 297 ng/mL. For the same molecule, the concentration at 6 h [11] was 2.4 ng/mL, the Ki [1] was 2.27 nM and the concentration at 3 h [12] was 179 ng/mL. It also gave a Cmax [13] of 213 ng/mL, a concentration at 24 h [14] of 0.8 ng/mL and a Cmax [15] of 3.11 ng/mL. For the same molecule, the half-life [16] was 2.8 h, the half-life [17] was 3.62 h and the Ki [18] was 3 nM. The IC50 [19] was 40.8 nM, the concentration at 3 h [20] was 3.11 ng/mL and the half-life [21] was 1.78 h. It also gave a half-life [22] of 19.5 h, a Tmax [23] of 1.3 h and a Cmax [24] of 82.3 ng/mL. It also gave a Tmax [25] of 3 h, an EC50 [26] greater than 100000 nM and a concentration at 24 h [27] of 1.39 ng/mL.
With `N[C@](CC1c2ccccc2Oc2ccccc21)(C(=O)O)[C@H]1C[C@@H]1C(=O)O` the IC50 [28] was 8990 nM, the IC50 [29] was 11400 nM and the EC50 [30] was greater than 100000 nM. For the same molecule, the IC50 [31] was 1140 nM, the IC50 [32] was 2650 nM and the Ki [33] was 110 nM. The EC50 [34] was greater than 100000 nM and the EC50 [35] was greater than 100000 nM.
Work on `N[C@]1(C(=O)O)[C@H]2[C@@H](C[C@H]1OCc1ccc3ccccc3c1)[C@]2(F)C(=O)O` yielded a concentration at 6 h [2] of 210 ng/mL, a Tmax [3] of 3 h and a concentration at 1 h [4] of 121 ng/mL. It also gave a concentration at 1 h [5] of 1.42 ng/mL, a half-life [6] of 3.66 h and a Tmax [7] of 2.7 h. It also gave a Tmax [8] of 2.7 h, a Cmax [9] of 965 ng/mL and a Cmax [10] of 374 ng/mL. For the same molecule, the concentration at 6 h [11] was 8.72 ng/mL, the concentration at 3 h [12] was 252 ng/mL and the Cmax [13] was 252 ng/mL. It also gave a concentration at 24 h [14] of 2.2 ng/mL, a Cmax [15] of 8.72 ng/mL and a half-life [16] of 2.9 h. For the same molecule, the half-life [17] was 2.93 h, the Ki [18] was 5.43 nM and the IC50 [19] was 22.7 nM. It also gave a concentration at 3 h [20] of 3.64 ng/mL, a half-life [21] of 2.74 h and a half-life [22] of 7.1 h. It also gave a Tmax [23] of 4 h, a Cmax [24] of 65.9 ng/mL and a Tmax [25] of 6 h. For the same molecule, the concentration at 24 h [27] was 0.25 ng/mL.
In the case of `N[C@]1(C(=O)O)[C@H]2[C@@H](C[C@H]1OCc1c(Cl)cccc1Cl)[C@]2(F)C(=O)O`, the Ki [1] is reported as 4.3 nM.
For `N[C@]1(C(=O)O)[C@H]2[C@@H](C[C@H]1OCc1ccccc1)[C@]2(F)C(=O)O`, the Ki [1] was 7.14 nM, the Ki [18] was 15.9 nM and the IC50 [19] was 131 nM.
For `N[C@]1(C(=O)O)[C@H]2[C@@H](C[C@H]1OCc1cc(Cl)ccc1Cl)[C@]2(F)C(=O)O`, the Ki [1] was 11.8 nM.
Work on `N[C@]1(C(=O)O)[C@H]2[C@@H](C[C@H]1OCc1cc(Cl)c(Cl)c(Cl)c1)[C@]2(F)C(=O)O` yielded a Ki [1] of 3.67 nM.
Molecule `CC[C@H](O[C@@H]1C[C@@H]2[C@H]([C@]1(N)C(=O)O)[C@@]2(F)C(=O)O)c1ccc(Cl)c(Cl)c1` has a Ki [1] of 3.12 nM.
Work on `N[C@]1(C(=O)O)[C@@H](OCc2ccc(Cl)c(Cl)c2)C[C@H]2[C@@H]1[C@]2(F)C(=O)O` yielded a Ki [1] greater than 10000 nM.
`COc1cccc(CO[C@@H]2C[C@@H]3[C@H]([C@]2(N)C(=O)O)[C@@]3(F)C(=O)O)c1` gave a Ki [1] of 5.92 nM.
Work on `N[C@]1(C(=O)O)[C@H]2[C@@H](C[C@H]1OCc1cc(F)ccc1F)[C@]2(F)C(=O)O` yielded a Ki [1] of 14.4 nM.
`CC[C@@H](O[C@@H]1C[C@@H]2[C@H]([C@]1(N)C(=O)O)[C@@]2(F)C(=O)O)c1ccc(Cl)c(Cl)c1` gave a Ki [1] of 1.61 nM.
In the case of `C[C@H](O[C@@H]1C[C@@H]2[C@H]([C@]1(N)C(=O)O)[C@@]2(F)C(=O)O)c1ccc(Cl)c(Cl)c1`, the Ki [1] is reported as 5.81 nM.

Reference: ChEMBL document CHEMBL1138738, “Synthesis, in vitro pharmacology, structure-activity relationships, and pharmacokinetics of 3-alkoxy-2-amino-6-fluorobicyclo[3.1.0]hexane-2,6-dicarboxylic acid derivatives as potent and selective group II metabotropic glutamate receptor antagonists” (J Med Chem, 2004)
